# Screening data: PubChem BioAssay, Broad Institute
# A selection: hits, their analogues and other compounds. The true share with any hit is near 4.4%.
# HSF1 inh = HSF1 inhibition | actives 0.77% (n = 300,000) | NIH3T3-HGL HSE-luciferase, MG132-induced, luminescence 8 h; active compounds read low | activity change, negative = inhibition, % at 7.5 µM (by protocol);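 active = more than half of replicate wells show activity change below -50%, luminescence cut by over half; inconclusive = some wells, but at most half, below -50%; inactive = no replicate well below -50%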;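 note: luciferase reports HSF-1 transcriptional activity via heat shock element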
# HIF activator = HIF pathway transcriptional activation | U2OS HRE-luciferase reporter, luminescence; normalized: DMSO 0%, desferrioxamine 100% | AID 1910 | actives 0.32% (n = 300,000) | activation, % at 7.5 µM (by protocol);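 active = mean activation of at least 10% of the iron chelator positive control signal, with at least half of replicates also reaching 10%; inconclusive = mean and replicate majority disagree about reaching 10%; inactive = mean and most replicates under 10%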
# HSF1 activator = increases HSF-1 driven luciferase reporter signal. NIH3T3-HGL HSF-1 luciferase reporter, MG132, 8 h; 100% = twice DMSO control signal. activation, % at 9 µM. actives 1.7% (n = 300,000). AID 504408;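 active = mean replicate activation of at least 50% with a set share of replicates each reaching 50%; inconclusive = only one of those two conditions met; inactive = mean below 50% and too few replicates reaching it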
# T cruzi inh = blocks replication of Trypanosoma cruzi; T. cruzi beta-gal in NIH3T3, luminescence, 90 h; inhibition, % (no concentration beside the values); actives 1.4% (n = 300,000); AID 1885;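 active = mean inhibition across valid replicates above about 55%, limit read from the data; inconclusive = mean below that limit but half or more replicates reach it; inactive = mean below it, under half of replicates reach it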;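 note: signal also drops with host cell toxicity which is not excluded here; higher percent means less beta-gal luminescence so fewer parasites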
#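 Incubation – ≥90 h infection period, 3 h prior cell attachment · System – NIH/3T3 fibroblasts plus reporter T. cruzi · Doses – compound pinned at 50 nL/well, DMSO · Read-out basis – percent inhibition of parasite-derived β-gal signal · Signal – luminescent β-galactosidase signal after 60 min lysis · Also added – 5000 T. cruzi trypomastigotes/well · Medium – Low-serum DMEM with 2% FBS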
# Calb FLC = affects C. albicans growth with fluconazole | C. albicans CaCi-2 + fluconazole, Alamar Blue growth, 48 h | growth inhibition, % (test concentration not listed) | actives 0.57% (n = 300,000);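 active = growth inhibition above about 58% in most replicates, limit read from the data, passing the limit was not always enough; inconclusive = exactly half the replicates above a set limit; inactive = most replicates below a set limit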;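 note: all wells also contain fluconazole at 8 µg/ml as a sub-toxic cotreatment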
# Hits are given with their value; . = inactive; ? = inconclusive; / = no result given.
SMILES,HSF1 inh,HIF activator,HSF1 activator,T cruzi inh,Calb FLC
O=C(Nc1cnn(C23CC4CC(CC(C4)C2)C3)c1)c1cc(-c2ccccc2)on1,.,.,.,61,.
Cc1ccc(Cn2c(Sc3ncccn3)nc3c2c(=O)[nH]c(=O)n3C)cc1,-65,.,.,.,.
COc1ccccc1CN1CCN(Cc2nc(-c3ccccc3)no2)CC1,.,.,.,.,.
OC(CNCCc1ccc(C(F)(F)F)cc1)COc1cccc2ccccc12 (stereo not given),.,.,.,60,.
O=C(NC(NC(=S)Nc1cccc(C(=O)O)c1)C(Cl)(Cl)Cl)OCc1ccccc1 (stereo not given),/,/,/,.,.
Cc1cc(C(=O)O)cc(S(=O)(=O)Nc2ccccc2C(=O)NC(C)c2ccccc2)c1C (stereo not given),.,.,.,.,.
CCOc1ccc(Br)cc1CNCCN1CCOCC1,.,.,.,.,.
O=C(Nc1nccs1)c1ccc(-c2ccccc2[N+](=O)[O-])o1,.,.,.,.,.
c1ccc(CCCN2CCN(c3ccccn3)CC2)cc1,.,.,.,.,.
CC1CCCN(C(=O)Cc2cn(Cc3cccc(Cl)c3)c3ccccc23)C1 (stereo not given),.,.,.,55,.
CCCN(Cc1nnc(-c2ccccc2Cl)o1)C(=O)c1cccc(S(=O)(=O)N2CCOCC2)c1,.,.,.,.,.
OC(COc1ccc(CNCCc2ccc(C(F)(F)F)cc2)cc1)CN1CCCCC1 (stereo not given),.,.,.,59,.
COC(=O)c1ccc(Sc2ccccc2NS(=O)(=O)c2ccc(C)cc2)nc1,.,.,.,.,.
O=C(CSc1cccc[n+]1[O-])CSc1cccc[n+]1[O-],.,.,.,67,73
C=CCSc1nnc2nc3[nH]c4c(C)cccc4c3nn12,.,.,.,.,.
COc1cc(/C=N/O)ccc1OCc1ccc(Cl)cc1,.,.,108,.,?
Cc1cccc(N(C)S(=O)(=O)c2c(C)noc2C)c1,.,.,.,.,.
CCCCOCCCN1CC(=O)N2[C@@H](Cc3c([nH]c4ccccc34)C2(C)C)C1=O,.,.,70,.,.
Oc1ccc(-c2cnc(-c3ccc(O)cc3)nc2)cc1,.,.,67,.,.
CCNC(=O)NC(=O)C(C)Sc1ncc(C(F)(F)F)cc1Cl (stereo not given),.,.,.,.,.
O=C(COc1ccc(Cl)cc1)NNC(=O)C(=O)NC1CCCCC1,.,.,.,.,.
COC(=O)c1ccc(-c2noc(CN(C)CC3CCCCO3)n2)cc1 (stereo not given),.,.,.,.,.
CCCn1c(N)c(Sc2ccc(C)cc2)c(=O)n(CCC)c1=O,.,.,73,.,.
O=C(NCCSCc1ccco1)Nc1cccc(Cl)c1,.,.,60,.,.
COc1cc(OC)cc(-c2nnc(NC(=O)Cc3ccc(F)cc3)o2)c1,.,.,.,.,.
SMILES,HSF1 inh,HIF activator,HSF1 activator,T cruzi inh,Calb FLC
Oc1[nH]c2ccccc2c1N=Nc1cccc(Cl)c1,.,.,68.9,.,.
Cc1cccc(Oc2nc3ccccn3c(=O)c2/C=C(\C#N)C(=O)NC2CCS(=O)(=O)C2)c1 (stereo not given),.,.,.,.,.
CC(C)CCNC(=O)C(c1cccnc1)N(Cc1ccccc1)C(=O)Cn1nnc2ccccc21 (stereo not given),.,.,.,56,.
NCC(=O)N1CCC(C(=O)N[C@@H](Cc2c[nH]c3ccccc23)C(=O)O)CC1,.,.,.,.,.
O=C(CC1C(=O)NCCN1Cc1cccc(Oc2ccccc2)c1)NCCc1ccccn1 (stereo not given),.,.,.,.,.
FC(F)(F)c1cnc(/C=C/Nc2ccccc2Cl)c(Cl)c1,.,.,52,.,.
Brc1ccc(CN2CCN(c3ccccc3)CC2)o1,.,.,.,.,.
CC1(C)Cc2nc(Cl)c(C(N)=O)cc2CO1,.,.,.,.,.
CCN(C(=O)CSc1ncccn1)C1CCS(=O)(=O)C1 (stereo not given),.,.,.,.,.
O=c1[nH]c(COc2ccc(Cl)cc2Br)nc2ccccc12,.,.,61,.,.
O=C(CSc1cccc[n+]1[O-])Nc1ccccc1Oc1ccccc1,.,.,.,82,?
COc1ccc(S(=O)(=O)NCC(c2cccnc2)N2CCN(Cc3ccccc3)CC2)cc1 (stereo not given),.,.,.,54.6,.
